Results reported in paper PMC3820002 (Neuropharmacology, 2010).
Several values for one entry are separate records, joined by “and”; a condition that tells them apart may be missing. Equal values may be shown once.

Legend:
rat = details: ref ScienceLab.com; cited from earlier work
D3 dopamine receptors = D3 dopamine receptors (Homo sapiens, UniProt P35462); type: cell-based; details: transfected HEK cells; test ligand 10 nM; relative to quinpirole
[1] = tested on: unilaterally lesioned rats; experiment: L-dopa dependent abnormal involuntary movements; type: in vivo, rat; details: for Normalized total AIMs score, percent relative to vehicle control: 10 mg/kg
[2] = tested on: unilaterally lesioned rats; experiment: Apomorphine-dependent AIMs in unilaterally lesioned rats; type: in vivo, rat
In short: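 Unilaterally lesioned rats received the test compound (10 mg/kg i.p.) or vehicle, immediately followed by apomorphine 0.05 mg/kg s.c. Total AIMs scores were summed over time and expressed as percent of vehicle control, as mean ± S.E.M., n = 12. Periods analysed: 0–60, 0–40 and 50–60 min.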

[3] = tested on: unilaterally lesioned rats; experiment: Rotarod test of motor performance and coordination; type: in vivo, rat; details: 10 mg/kg i.p.; 30 and 60 minutes post drug administration; p ≥ 0.10
[4] = tested on: unilaterally lesioned rats; experiment: Cylinder test of forelimb usage; type: in vivo, rat; details: PG01042 10 mg/kg with L-dopa/benserazide 8 mg/kg each
In short: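 Unilaterally lesioned rats received saline, L-dopa plus benserazide (8 mg/kg each), or these with the test compound (10 mg/kg). In the cylinder, an observer scored which forelimb first touched the Plexiglas wall (left, right or both) during rearing. The right forelimb was contralateral to the lesion. Scoring began 12 min (5 min) and 20 min (until >13 touches/rat) post injection. Read-out was percent usage, n = 7.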

[5] = molecular target: human D2 dopamine receptor; details: read-out: Ki at dopamine D2 receptors; ref Grundt et al., 2005; cited from earlier work
[6] = tested on: human D3 dopamine receptor; details: binding; ref Grundt et al., 2005; cited from earlier work
D2 dopamine receptor = details: transfected CHO cells; maximum 10^-5 M; ref Grundt et al., 2005; cited from earlier work
D3 dopamine receptor = details: transfected CHO cells; maximum 10^-5 M; ref Grundt et al., 2005; cited from earlier work
[7] = 10 mg/kg i.p., 0 min pretreatment, L-dopa/benserazide 8 mg/kg each, n = 12

Sequence of D3 dopamine receptors (P35462 whole entry): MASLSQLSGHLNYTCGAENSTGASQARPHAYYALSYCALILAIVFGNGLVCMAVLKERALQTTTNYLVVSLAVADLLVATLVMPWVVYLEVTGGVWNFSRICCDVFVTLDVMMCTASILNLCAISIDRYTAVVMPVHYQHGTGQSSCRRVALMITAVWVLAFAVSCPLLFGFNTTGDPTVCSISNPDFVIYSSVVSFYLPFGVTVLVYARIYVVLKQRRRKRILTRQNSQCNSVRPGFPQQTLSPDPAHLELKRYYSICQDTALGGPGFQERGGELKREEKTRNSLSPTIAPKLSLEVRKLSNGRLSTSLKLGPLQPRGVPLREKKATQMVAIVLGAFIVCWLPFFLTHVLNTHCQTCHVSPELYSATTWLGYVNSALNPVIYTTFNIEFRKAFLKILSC

In the case of C[S+](C)[O-] [DMSO, dimethylsulfoxide], the “Oral acute LD50” value (rat) is listed as 14500 mg/kg.
With O=C(NCCCCN1CCN(c2cccc(Cl)c2Cl)CC1)c1ccc(-c2cccnc2)cc1 [PG01042, N-(4-(4-(2,3-dichlorophenyl)piperazin-1-yl)butyl)-4-(pyridin-3-yl)benzamide] the “Intrinsic activity at D3 receptors, adenylyl cyclase inhibition” value (D3 dopamine receptors) was “agonist”, the “Mean reduction in the total AIMs score” value ([1]; 1 mg/kg i.p., 0 min pretreatment, L-dopa/benserazide 8 mg/kg each, n = 12) was 8.4 ± 7.3% and the “Mean reduction in the total AIMs score” value ([1]; 3 mg/kg i.p., 0 min pretreatment, L-dopa/benserazide 8 mg/kg each, n = 12, dose response experiment) was 25.2 ± 4.4%. For the same compound, the “Percent reduction of axial twisting AIM score” value [1, 7] was 78.5 ± 4.6%, the “Percent reduction of forelimb movement AIM score” value [1, 7] was 56% and 56.0 ± 3.1% and the “Percent reduction of locomotion AIM score” value [1, 7] was 80.4 ± 9.5%. The “Percent reduction of orolingual AIM score” value [1, 7] was 76.5 ± 10.8%, the “Precipitation of AIMs by test drug alone” value ([1]; 10 mg/kg i.p., during the 60 min pretreatment period before L-dopa) was “did not precipitate any AIMs” and the “Normalized total AIMs score, percent relative to vehicle control” value ([1]; 0 minutes pretreatment before L-dopa/benserazide 8 mg/kg) was 29.4 ± 6.1%. The “Normalized total AIMs score, percent relative to vehicle control” value ([1]; 60 minutes pretreatment before L-dopa/benserazide 8 mg/kg) was 68.0 ± 8.6%, the “Effect on total AIM scores versus vehicle control” value ([1]; PG01042 3 mg/kg simultaneously with L-dopa 8 mg/kg i.p., F(1,22) = 14.4, n = 12) was “significantly attenuate” and the “IC50 for attenuation of total AIMs score, linear regression analysis” value ([1]; i.p., 0 min pretreatment, doses 0 to 10 mg/kg, L-dopa/benserazide 8 mg/kg each) was 6.6 mg/kg. For the same compound, the “IC50 for attenuation of total AIMs score, one site fit” value ([1]; i.p., 0 min pretreatment, curve constrained to 0 and 100%, r^2 = 0.98) was 5.6 mg/kg, the “Percent reduction in the total AIMs score, apomorphine-dependent” value ([2]; 10 mg/kg i.p. simultaneously with apomorphine 0.05 mg/kg s.c., 0 to 60 minutes, n = 12) was 14.5 ± 3.0% and the “Percent attenuation of the AIMs minus locomotor scores, apomorphine-dependent” value ([2]; PG01042 simultaneously with apomorphine 0.05 mg/kg s.c., whole time period) was “approximately 15%”. The “Latency to fall on rotarod versus vehicle control” value [3] was “no statistical significant difference”, the “Use of right (compromised) forelimb” value ([4]; 12 minutes post injection, n = 7) was 70.1 ± 2.3% and the “Use of right paw” value ([4]; 20 minutes post injection) was 85.0 ± 4.6%. The Ki [5] was 18.2 nM, the “D3 selectivity compared to the D2 dopamine receptor subtype” value [6] was 39 fold and > 39 fold and the “Intrinsic activity at D2 receptors, mitogenic assay” value (D2 dopamine receptor) was “partial agonist”. For the same compound, the “Intrinsic activity at D3 receptors, mitogenic assay” value (D3 dopamine receptor) was “partial agonist”.
For COc1ccccc1N1CCN(CCN(C(=O)C2CCCCC2)c2ccccn2)CC1 [WAY 100635, reference compound], the “Reduction in the attenuation of total AIMs score by PG01037” value ([1]; WAY 100635 1 mg/kg 10 min before PG01037 3 mg/kg, L-dopa 8 mg/kg i.p.) was “no reduction”.
In the case of O=C(NC/C=C/CN1CCN(c2cccc(Cl)c2Cl)CC1)c1ccc(-c2ccccn2)cc1 [PG01037, (E)-N-(4-(4-(2,3-dichlorophenyl)piperazin-1-yl)but-2-enyl)-4-(pyridin-2-yl)benzamide], the “Intrinsic activity at D3 receptors, adenylyl cyclase inhibition” value (D3 dopamine receptors) is listed as “antagonist” and the “Intrinsic activity at D3 receptors, mitogenic assay” value (D3 dopamine receptor) is listed as “antagonist”.
For Cl.O=C1CC2(CCCC2)CC(=O)N1CCCCN1CCN(c2ncccn2)CC1 [buspirone, N-[4-[4-(2-pyrimidinyl)-1-piperazinyl]butyl]-8-azaspiro[4.5]decane-7,9-dione hydrochloride, reference compound], the “%Reduction of total AIMs values” ([1]; buspirone 1 mg/kg i.p. with L-dopa 8 mg/kg and benserazide 8 mg/kg, n = 12) was 34.8 ± 6.2% and the “Effect on total AIM scores versus vehicle control” value ([1]; buspirone 4 mg/kg 30 minutes prior to L-dopa 8 mg/kg i.p., p < 0.001, n = 10) was “significant reduction”.
